The text below walks through data of the RNAGym collection of RNA variant scans (doi:10.1002/anie.201605470).

First the molecules themselves.
B1: Osa-1-4 twister ribozyme (parent)
chain: CCGCCUAACACUGCCAAUGCCGGUCCCAAGCCCGGAUAAAAGUGGAGGGGGCGG

The variants in the data set derive from B1. Nature of the data set: self-cleavage, relative activity (ratio to wild type); higher = more cleavage; co-transcriptional. The procedure, abridged: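 A DNA template was synthesised for a 54-nucleotide twister ribozyme from Oryza sativa, with 97 % wild-type base and 1 % of each other base at each of the 48 positions downstream of the cleavage site. The ribozyme cleaved itself co-transcriptionally during 2 h of in vitro transcription at 37 °C. Reverse transcription with a template-switching oligonucleotide, PCR amplification and deep sequencing followed, and cleavage status came from reads with or without upstream sequence. Relative activity is the fraction cleaved normalised to wild type.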
As to C20U C32G, the self-cleavage is 0.13.

Consider C20U C32A, for which the self-cleavage is 0.08.

As for C20U C32U, the self-cleavage amounted to 0.15.

On to C20G G23C, for which the self-cleavage turned out to be 0.04.

With C20G G23A, the self-cleavage came out at 0.06.

Regarding C20G G23U, the self-cleavage amounted to 0.04.

For the variant C20G G54U, the self-cleavage came out at 0.12.

As to C20G G54C, the self-cleavage was found to be 0.07.

For the variant C20G G54A, the self-cleavage was found to be 0.06.

Consider C20G G48U, for which the self-cleavage was 0.03.

Consider C20G G48A, for which the self-cleavage was 0.03.

Consider C20G G48C, for which the self-cleavage is 0.04.

As for C20U G53U, the self-cleavage is 0.38.

With C20U G53A, the self-cleavage is 0.75.

As to C20U G53C, the self-cleavage was found to be 0.09.

For G19U G51U, the self-cleavage amounted to 0.08.

On to G19U G51C, for which the self-cleavage came to 0.07.

For G19U G51A, the self-cleavage was determined as 0.15.

As for C20U G54U, the self-cleavage worked out at 0.85.

For the variant C20U G54C, the self-cleavage is 0.84.

Consider C20U G54A, for which the self-cleavage was determined as 0.75.

For C20A G19A, the self-cleavage was determined as 0.86.

For the variant C20A G19C, the self-cleavage is 0.31.

With C20A G19U, the self-cleavage stood at 0.78.

With C20A C25U, the self-cleavage is 0.78.

Consider C20A C25A, for which the self-cleavage was determined as 0.19.

C20A C25G: the self-cleavage stood at 0.11.

With C20U C33A, the self-cleavage was determined as 0.11.

As for C20U C33G, the self-cleavage amounted to 0.07.

As for C20U C33U, the self-cleavage turned out to be 0.77.

As to G19U G54C, the self-cleavage amounted to 0.1.

On to G19U G54U, for which the self-cleavage amounted to 0.54.

Turning to G19U G54A, the self-cleavage came out at 0.16.

Regarding C20G G19A, the self-cleavage is 0.41.

C20G G19C: the self-cleavage stood at 0.17.

Regarding C20G G19U, the self-cleavage is 0.37.

Regarding C20A G13C, the self-cleavage came out at 0.01.

With C20A G13A, the self-cleavage was determined as 0.13.

As for C20A G13U, the self-cleavage was 0.02.

For the variant C20U C27A, the self-cleavage was 0.23.

For the variant C20U C27G, the self-cleavage turned out to be 0.08.

For the variant C20U C27U, the self-cleavage worked out at 0.26.

For C20U G13U, the self-cleavage came out at 0.04.

As for C20U G13A, the self-cleavage stood at 0.15.

As to C20U G13C, the self-cleavage amounted to 0.02.

Take C20U G19A: the self-cleavage was 0.9.

On to C20U G19U, for which the self-cleavage came to 0.65.

C20U G19C: the self-cleavage was determined as 0.18.

As to C20G C26A, the self-cleavage was 0.03.

Take C20G C26G: the self-cleavage was determined as 0.1.

C20G C26U: the self-cleavage was found to be 0.2.

With G19U G45C, the self-cleavage came out at 0.04.

Take G19U G45A: the self-cleavage was found to be 0.03.

G19U G45U: the self-cleavage was 0.04.

In the case of C20G G30U, the self-cleavage amounted to 0.02.

For C20G G30C, the self-cleavage is 0.03.

With C20G G30A, the self-cleavage amounted to 0.03.

Turning to G19U G50C, the self-cleavage came to 0.1.

As for G19U G50U, the self-cleavage turned out to be 0.21.

As to G19U G50A, the self-cleavage came to 0.59.

Take G19U: the self-cleavage came to 0.57.

Consider C20A G45C, for which the self-cleavage was found to be 0.05.

As to C20A G45U, the self-cleavage came to 0.13.

C20A G45A: the self-cleavage worked out at 0.45.

In the case of G19U G53A, the self-cleavage was 0.1.

Consider G19U G53C, for which the self-cleavage came out at 0.06.

With G19U G53U, the self-cleavage was found to be 0.09.

Turning to C20A G54U, the self-cleavage is 0.76.

Regarding C20A G54A, the self-cleavage was determined as 0.75.

As for C20A G54C, the self-cleavage stood at 0.78.

Turning to C20G U18G, the self-cleavage came out at 0.09.

C20G U18C: the self-cleavage came to 0.2.

Take C20G U18A: the self-cleavage came out at 0.13.

C20G U43C: the self-cleavage came out at 0.07.

C20G U43A: the self-cleavage is 0.07.

Regarding C20G U43G, the self-cleavage is 0.09.

Regarding G19U G23U, the self-cleavage is 0.04.

On to G19U G23A, for which the self-cleavage came out at 0.07.

On to G19U G23C, for which the self-cleavage amounted to 0.04.

Consider G19U G30A, for which the self-cleavage came out at 0.05.

Take G19U G30U: the self-cleavage was 0.04.

G19U G30C: the self-cleavage is 0.05.

Consider C20A G48A, for which the self-cleavage turned out to be 0.09.

As for C20A G48U, the self-cleavage is 0.09.

With C20A G48C, the self-cleavage is 0.07.

In the case of G19U U18C, the self-cleavage came out at 0.36.

On to G19U U18G, for which the self-cleavage worked out at 0.33.

Turning to G19U U18A, the self-cleavage is 0.11.

For the variant G19U U12C, the self-cleavage came to 0.05.

For the variant G19U U12A, the self-cleavage stood at 0.07.

Consider G19U U12G, for which the self-cleavage amounted to 0.09.

Turning to C20G G13C, the self-cleavage was determined as 0.02.

Turning to C20G G13A, the self-cleavage was 0.03.

With C20G G13U, the self-cleavage worked out at 0.01.

With C20U C52G, the self-cleavage is 0.89.

For C20U C52U, the self-cleavage came out at 0.96.

C20U C52A: the self-cleavage stood at 0.9.

Take C20A C31U: the self-cleavage was 0.81.

In the case of C20A C31A, the self-cleavage was determined as 0.04.

With C20A C31G, the self-cleavage is 0.14.

For the variant C20A G50C, the self-cleavage was 0.78.

Turning to C20A G50A, the self-cleavage was determined as 0.8.

With C20A G50U, the self-cleavage amounted to 0.82.

On to C20G C33G, for which the self-cleavage amounted to 0.05.

For the variant C20G C33A, the self-cleavage worked out at 0.04.

In the case of C20G C33U, the self-cleavage came to 0.05.

With C20G U37A, the self-cleavage is 0.2.

As to C20G U37C, the self-cleavage worked out at 0.19.

For C20G U37G, the self-cleavage stood at 0.19.

Regarding C20U U12G, the self-cleavage came out at 0.46.

For C20U U12A, the self-cleavage was found to be 0.83.

In the case of C20U U12C, the self-cleavage was determined as 0.49.

With C20U G47C, the self-cleavage worked out at 0.15.

As for C20U G47U, the self-cleavage is 0.29.

Consider C20U G47A, for which the self-cleavage was determined as 0.28.

As to C20U G49A, the self-cleavage stood at 0.16.

As for C20U G49U, the self-cleavage worked out at 0.13.

Consider C20U G49C, for which the self-cleavage came to 0.11.

In the case of C20A G42U, the self-cleavage was determined as 0.07.

With C20A G42A, the self-cleavage turned out to be 0.59.

With C20A G42C, the self-cleavage was found to be 0.17.

Take C20U C21A: the self-cleavage stood at 0.87.

Turning to C20U C21U, the self-cleavage came to 1.05.

Turning to C20U C21G, the self-cleavage is 0.26.

Turning to C20A G51A, the self-cleavage amounted to 0.78.

For C20A G51C, the self-cleavage was found to be 0.28.

In the case of C20A G51U, the self-cleavage was found to be 0.66.

Take C20U G30C: the self-cleavage is 0.06.

As to C20U G30U, the self-cleavage stood at 0.04.

Consider C20U G30A, for which the self-cleavage was determined as 0.05.

With C20U C25G, the self-cleavage was determined as 0.15.

Turning to C20U C25A, the self-cleavage came to 0.17.

In the case of C20U C25U, the self-cleavage came to 0.9.

For the variant C20A G47C, the self-cleavage was found to be 0.13.

Regarding C20A G47U, the self-cleavage was found to be 0.32.

On to C20A G47A, for which the self-cleavage worked out at 0.36.

Take C20G G47A: the self-cleavage is 0.05.

With C20G G47C, the self-cleavage was found to be 0.04.

For the variant C20G G47U, the self-cleavage came out at 0.03.

With G19U G22C, the self-cleavage worked out at 0.05.

For the variant G19U G22A, the self-cleavage is 0.32.

For the variant G19U G22U, the self-cleavage was determined as 0.12.

As to C20U G35C, the self-cleavage is 0.93.

Regarding C20U G35A, the self-cleavage turned out to be 1.

As for C20U G35U, the self-cleavage was 1.

For C20U, the self-cleavage worked out at 0.97.

For C20A, the self-cleavage came out at 0.86.

Consider C20G, for which the self-cleavage was 0.2.

Regarding G19U G35A, the self-cleavage amounted to 0.21.

Take G19U G35C: the self-cleavage worked out at 0.6.

Consider G19U G35U, for which the self-cleavage was found to be 0.76.

Take C20A G34A: the self-cleavage was 0.84.

In the case of C20A G34U, the self-cleavage was found to be 0.64.

In the case of C20A G34C, the self-cleavage was determined as 0.26.

C20U C31A: the self-cleavage stood at 0.05.

Turning to C20U C31U, the self-cleavage worked out at 0.92.

C20U C31G: the self-cleavage was found to be 0.15.

On to C20U G42C, for which the self-cleavage was determined as 0.22.

Turning to C20U G42U, the self-cleavage came to 0.1.

For C20U G42A, the self-cleavage is 0.62.

As for C20U G22U, the self-cleavage amounted to 0.5.

For the variant C20U G22A, the self-cleavage was 0.6.

As for C20U G22C, the self-cleavage came out at 0.06.

As to G19U G47U, the self-cleavage came out at 0.04.

Consider G19U G47A, for which the self-cleavage is 0.04.

On to G19U G47C, for which the self-cleavage amounted to 0.04.

Turning to C20U C9G, the self-cleavage worked out at 0.73.
